Measurements as given in PubChem BioAssay.
Values without a mark were called inactive. Records with an inconclusive call do not appear. The source made the active and inactive calls.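 How the source made its calls, unless noted: active means inhibition over a set limit, the all-compound mean plus 3 SD, in both replicate runs; inconclusive means over that limit in just one replicate run; inactive means at or under that limit in both runs.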

What was measured:
[1] = S. cerevisiae growth inhibition in permissive medium (OD615), pilot counter-assay for S. cerevisiae lifespan shortening project, permissive growth control (AID 705;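 active means growth inhibition above 25% in both replicates, a cutoff set 3 SD above the mean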); settings: OD615, 24 h, at 10 µM, active compounds read high
In short: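 assay system = Saccharomyces cerevisiae strain carrying genetically modified DeaD replicative-lifespan system | medium = SC raffinose/galactose permissive medium | dosing = 10 µM single dose, 0.25% DMSO | schedule = 24 h compound exposure at 30 °C after 4 h pre-growth | measured by = OD at 615 nm | read-out basis = growth inhibition from lowered OD615 after 24 h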

[2] = S. cerevisiae growth inhibition in restrictive medium, OD615, pilot screen, restrictive growth control, yeast lifespan reduction project (AID 706;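 active means growth inhibition above a set limit, 3 SD over mean compound inhibition, in both replicates, cut at about 43% in these data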;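 further: modified DeaD lifespan yeast strain shifted to restrictive glucose medium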); settings: OD615, 48 h, at 10 µM, active compounds read high
In short: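 Buffer or medium: CSMM-D glucose medium. Material: genetically modified Saccharomyces cerevisiae, DeaD replicative lifespan assay strain. Times: 48 h compound exposure at 30 °C. Measured by: optical density at 615 nm.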

[3] = doxorubicin toxicity protection in MRP-1 cells – H69AR cells, CellTiter-Glo, duplicate, MRP-1 activator project, pilot screen (AID 807;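 active means viability increase at or above a cutoff of the median across tested compounds plus 3 SD, cut at about 8.5% in these data, passing the limit was not always enough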;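 further: compound pretreatment 18-22 h then 72 h combined with doxorubicin; 0% = doxorubicin alone and 100% = vehicle without doxorubicin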); settings: H69AR viability with doxorubicin, CellTiter-Glo luminescence; at 10 µM; active compounds read high
[4] = viability of HCT116 without oncogenic beta-catenin – human colon tumor cells, pilot screen (AID 823;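 active means cell viability at or below a set limit in both duplicate runs, the limit being the all-compound median minus 4 SD, cut at about 23% in these data, passing the limit was not always enough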;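 further: 0% = wells killed by 20 µM Hyamine and 100% = untreated DMSO cell wells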); settings: HCT116 beta-catenin knockout viability, CellTiter-Glo, 60 h; at 10 µM; active compounds read low
[5] = viability of PTEN-null HCT116 cells – cell-based, HCT116 clonal line, CellTiter-Glo, pilot screen (AID 824;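 active means viability at or below 27.92% in each of two runs, the all-compound median minus 4 SD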;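 further: 0% = 20 µM Hyamine control and 100% = vehicle cell control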); settings: HCT116 PTEN-deleted viability, 60 h, at 10 µM, active compounds read low
[6] = RAM pathway blockade in budding yeast – dse1pr::URA3 reporter, 5-FOA selection, pilot screen (AID 869);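 further: 0% = DMSO wells with no growth and 100% = 10 µM 1-NA-PP1 with full growth; RAM network block rescues cells from 5-FOA so hits raise OD615 growth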; settings: S. cerevisiae dse1pr::URA3 5-FOA growth, OD615, 2 d; at 10 µM; active compounds read high; strain carries analog-sensitive mutant Cbk1 kinase
[7] = RAM signaling pathway blockade in yeast – S. cerevisiae, Pdr1DBD-CYC8 efflux-inhibited sensitized strain, primary screen (AID 1298;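 active means RAM network inhibition above 8.4% in each of two replicates, 3 SD over the compound average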;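 further: 0% = DMSO untreated cells without growth and 100% = 10 µM 1-NA-PP1 full growth; higher means more yeast growth rescued from 5-FOA killing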); settings: S. cerevisiae cbk1-as DSE1-URA3 strain, 5-FOA growth OD615, 2 d; at 50 µM; active compounds read high

Row | SMILES | growth inhibition [1] | growth inhibition [2] | viability increase [3] | viability [4] | viability [5] | inhibition [6] | RAM network inhibition [7]
1 | O=C(OCCN1C(=O)c2ccccc2C1=O)c1cccs1 | -5.91% | -1.62% | -1.54% | 104% | 100% | 0.61% | 2.97%
2 | Cc1noc(C)c1S(=O)(=O)N(CC(=O)NCc1ccc(Cl)cc1)c1ccc2c(c1)OCO2 | -13.6% | -7.5% | -3.36% | 104% | 97.9% | 2.81% | 1%
3 | Cc1ccc2oc(=O)c3cc(C(=O)N4CCN(C(=O)c5ccco5)CC4)sc3c2c1 | -9.32% | -1.79% | -2.75% | 102% | 99.5% | 2.8% | 3.77%
4 | Brc1cccc(-c2nnc3sc(CNCc4ccco4)cn23)c1 | 1.61% | 47.3% (active) | -4.13% | 94.2% | 99.3% | 1.97% | 8.75%
5 | CCCc1ccc2c(N)c(C#N)sc2n1 | -9.88% | 2.12% | 0.61% | 111% | 104% | 0.235% | -0.37%
6 | Cc1ccc(Cn2c3ccccc3c3cn[nH]c(=O)c32)cc1 | -15.7% | -24.6% | -3.48% | 101% | 91.1% | 2.17% | 3.88%
7 | CCOC(=O)CNC(=O)C(NC(=O)C1CCC(C)CC1)C(C)CC (configuration not stated) | 0.975% | -17.8% | -1.73% | 98.8% | 98% | 0.95% | 0.93%
8 | Cc1cc(N2CCOCC2)nc(SCC(=O)c2ccccc2)n1 | -16.5% | -4.63% | -1.98% | 99% | 91.7% | 2.53% | 2.06%
9 | CCCCOC(=O)Nc1ccc(S(=O)(=O)Nc2cc(C)nc(C)n2)cc1 | -16.6% | -11.7% | -1.66% | 95.8% | 91.6% | 1% | 6.71%
10 | CCOC(=O)CSc1nc2c(c(=O)n1-c1ccc(OC)cc1)SCC2 | -4.98% | -0.425% | 0.37% | 99.5% | 98.6% | 1.04% | 7.6%
11 | Cc1cccc(NC(=O)CN2C(=O)COc3ccc(Cl)cc32)c1C | -3.47% | -2.44% | -0.9% | 87.5% | 85.8% | 2.24% | 4.67%
12 | CCCCNC(=O)Nc1ccc(Br)cn1 | -8.62% | 4.73% | -1.6% | 97.6% | 96% | 0.485% | 6.6%
13 | COc1ccc(N2C(=O)C(CC(=O)O)S/C2=C\C(C)=O)cc1 (configuration not stated) | -7.45% | -2.82% | -0.23% | 98% | 99.4% | 0.95% | 3.43%
14 | O=C(C1CCCN(S(=O)(=O)c2ccccc2)C1)N1CCCCCC1 (configuration not stated) | -1.18% | 0% | -1.36% | 79.6% | 94.3% | 1.79% | 4.15%
15 | O=C1c2ccccc2C(=O)N1CCCc1nc2ccccc2c(=O)n1Cc1ccco1 | -12.9% | -12.6% | -1.68% | 93.6% | 93.5% | 3.96% | 7.66%
16 | CCOC(=O)c1ccccc1NC(=O)CC1SC(=NC)N(C)C1=O (configuration not stated) | -10.3% | -22.9% | -2% | 102% | 96.2% | 2.04% | 4.34%
17 | CCOC(=O)C(C(=O)OCC)c1cc(Br)c2noc3c2c1C(=O)c1ccccc1-3 | -15.6% | -3.25% | -8.25% | 1.06% (active) | 1.23% (active) | 1.65% | 1.87%
18 | COc1ccc(OC)c(NC2c3ccccc3C(=O)N2Cc2ccc3c(c2)OCO3)c1 (configuration not stated) | -0.33% | -3.93% | -0.47% | 98% | 90% | 0.2% | 5.4%

Row | SMILES | growth inhibition [1] | growth inhibition [2] | viability increase [3] | viability [4] | viability [5] | inhibition [6] | RAM network inhibition [7]
19 | O=C(Cn1ncc2c(=O)oc3ccccc3c21)N1CCc2ccccc2C1 | -12.5% | -12.7% | -1.69% | 103% | 94.7% | 0.645% | -0.07%
20 | COc1ccc(C(=O)N2CCN(C(=O)c3ccco3)CC2)cc1 | 1.98% | 6.93% | -2.64% | 100% | 98.8% | 1.56% | 4.49%
21 | COC(=O)Cn1c(CN2CCN(c3ccc(F)cc3)CC2)nc2c1c(=O)n(C)c(=O)n2C | -1.31% | -4.9% | -0.86% | 85.1% | 86.2% | 2.88% | 1.93%
22 | COc1ccc(NC2c3ccccc3C(=O)N2c2cccnc2)cc1Cl (configuration not stated) | 4.54% | 2.02% | -2.35% | 89.5% | 80.4% | 2.27% | 0.67%
23 | CS(=O)(=O)N1CCN(c2nc(-c3ccccc3)cs2)CC1 | 10.1% | 3.18% | 0.2% | 99.9% | 94.4% | -0.535% | -0.16%
24 | Cc1ccc(S(=O)(=O)c2nc(S(C)(=O)=O)sc2N(C)C)cc1 | 0.44% | -4.42% | -5.6% | 86% | 86.9% | 0.565% | 2.51%
25 | O=C(NCCN1CCOCC1)NC1(C(F)(F)F)Oc2ccccc2O1 | -11% | 4.58% | -4.99% | 76.3% | 84.5% | 0.645% | 0.82%
26 | O=C(NCCN1CCN(C(=O)Nc2ccccc2)CC1)Nc1ccccc1 | -18.1% | -32.9% | -0.62% | 107% | 94.8% | 1.63% | 3%
27 | O=C(c1ccccc1F)N1CCN=C1SCc1cccnc1 | -22.1% | 1.65% | -1.2% | 96.8% | 99.8% | 0.695% | 4.47%
28 | Cc1cc(C)cc(NC(=O)CSc2nnc(-c3ccccc3)n2N)c1 | 5.25% | 7.08% | -3.11% | 98.1% | 97.1% | 2.74% | 4.66%
29 | COc1ccc(-n2c(Cc3cccn3C)nnc2SCC(=O)N2CCOCC2)cc1 | 3.14% | 10.2% | -1.11% | 103% | 96% | 1.11% | 0.98%
30 | CCN1CCN(c2cc(C)c3cc(NC(=O)Cc4ccc(OC)c(OC)c4)ccc3n2)CC1 | -15.9% | -16.5% | -5.64% | 75.5% | 77.2% | 3.25% | -0.95%
31 | N#Cc1ccc(Oc2cccnc2)cc1C#N | -13.5% | -20.4% | -0.76% | 100% | 97.5% | 1.49% | 2.79%
32 | Cc1c(C(=O)N2CCN(C(=O)c3ccco3)CC2)sc2nc(-c3ccc(F)cc3)cn12 | -0.195% | 3.62% | -2.53% | 91.8% | 89.3% | 0.195% | 3.7%
33 | O=C(NCCNC(=O)c1ccc(Br)o1)c1ccc(Br)o1 | -7.92% | 4.26% | 1.39% | 99.1% | 105% | 0.39% | 0.1%
34 | O=C(O)CCCNS(=O)(=O)c1ccc(F)cc1 | -5.7% | -0.905% | -1.33% | 105% | 101% | 1.14% | 0.11%
35 | COc1ccccc1N(CC(=O)N1CCCCCC1)S(C)(=O)=O | -11.6% | -10.7% | -1.57% | 89.1% | 92.5% | 0.495% | 2.63%
36 | CC1=C(C(=O)OC(C)C)C(c2cccs2)n2ncnc2N1 (configuration not stated) | -1.96% | 7.93% | -1.21% | 101% | 96.2% | 0.955% | 2.09%
